In brackets after ≈: the same amount, converted by molar mass.
Experiments:
Type in all cases: functional
[1] = tested on: Candida albicans; test: Antifungal activity against Candida albicans T26 after 24 hrs by CLSI M27-A test
Method in brief: (§1)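 CLSI M27-A broth microdilution with aqueous doubling dilutions of drug. Inoculum grown overnight at 30°C in NGY medium, then added to MOPS-buffered RPMI 1640 at an initial 10^3 yeasts/ml. Incubated 35°C for 24 h. MIC read visually as the lowest concentration giving a marked decrease in visible growth; paradoxical or trailing growth noted.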

[2] = tested on: Candida dubliniensis; test: Antifungal activity against Candida dubliniensis B71507 after 24 hrs by EUCAST test
Method in brief: (§2)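 Yeasts were grown overnight at 30°C in NGY, then inoculated at 10^5 yeasts/ml initial concentration into MOPS-buffered RPMI 1640 with 2% glucose containing aqueous doubling dilutions of drug. Plates were held at 35°C for 24 h. MICs came from triplicate spectrophotometric dose-response data at 50% and 80% growth-reduction endpoints. Trailing meant a >100-fold gap between these endpoints; paradoxical meant regrowth ≥5% above the curve minimum.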

[3] = tested on: Candida dubliniensis; test: Antifungal activity against Candida dubliniensis B71507 after 24 hrs by CLSI M27-A test
Method in brief: (§3)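 Broth microdilution with echinocandins as aqueous doubling dilutions. Yeasts were grown overnight at 30°C in NGY and seeded at 10^3 yeasts/ml initial concentration in MOPS-buffered RPMI 1640, then incubated at 35°C for 24 h. The MIC was read visually as the lowest concentration giving a marked decrease in visible growth; paradoxical or trailing growth was noted.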

[4] = tested on: Candida albicans; test: Antifungal activity against Candida albicans JIMS101103 after 24 hrs by EUCAST test
Method in brief: (§4)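 EUCAST broth microdilution with aqueous doubling dilutions of drug. Inoculum grown overnight at 30°C in NGY, then added to MOPS-buffered RPMI 1640 with 2% glucose at an initial 10^5 yeasts/ml. Incubated 35°C for 24 h. MICs taken from triplicate spectrophotometric dose-response data as 50% and 80% growth-reduction endpoints.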

[5] = tested on: Candida albicans; test: Antifungal activity against Candida albicans SCS68858 after 24 hrs by EUCAST test; method in brief: as §4
[6] = tested on: Candida dubliniensis; test: Antifungal activity against Candida dubliniensis SCS65875C after 24 hrs by CLSI M27-A test; method in brief: as §3
[7] = tested on: Candida albicans; test: Antifungal activity against Candida albicans SCS140136P after 24 hrs by CLSI M27-A test; method in brief: as §1
[8] = tested on: Candida dubliniensis; test: Antifungal activity against Candida dubliniensis Leic875 after 24 hrs by EUCAST test; method in brief: as §2
[9] = tested on: Candida dubliniensis; test: Antifungal activity against Candida dubliniensis AMCC after 24 hrs by EUCAST test; method in brief: as §4
[10] = tested on: Candida dubliniensis; test: Antifungal activity against Candida dubliniensis FS after 24 hrs by EUCAST test; method in brief: as §2
[11] = tested on: Candida albicans; test: Antifungal activity against Candida albicans CAI4RI after 24 hrs by CLSI M27-A test; method in brief: as §1
[12] = tested on: Candida albicans; test: Antifungal activity against Candida albicans T32 after 24 hrs by CLSI M27-A test; method in brief: as §1
[13] = tested on: Candida dubliniensis; test: Antifungal activity against Candida dubliniensis 81/060 after 24 hrs by EUCAST test; method in brief: as §4
[14] = tested on: Candida albicans; test: Antifungal activity against Candida albicans JIMS146204 after 24 hrs by CLSI M27-A test; method in brief: as §1
[15] = tested on: Candida dubliniensis; test: Antifungal activity against Candida dubliniensis 75/043 after 24 hrs by EUCAST test; method in brief: as §4
[16] = tested on: Candida albicans; test: Antifungal activity against Candida albicans NR4 after 24 hrs by EUCAST test; method in brief: as §4
[17] = tested on: Candida albicans; test: Antifungal activity against Candida albicans T28 after 24 hrs by EUCAST test; method in brief: as §4
[18] = tested on: Candida dubliniensis; test: Antifungal activity against Candida dubliniensis FS after 24 hrs by CLSI M27-A test; method in brief: as §3
[19] = tested on: Candida albicans; test: Antifungal activity against Candida albicans SCS67023C after 24 hrs by CLSI M27-A test; method in brief: as §1
[20] = tested on: Candida dubliniensis; test: Antifungal activity against Candida dubliniensis J931021 after 24 hrs by CLSI M27-A test; method in brief: as §3
[21] = tested on: Candida albicans; test: Antifungal activity against Candida albicans NCPF6525 after 24 hrs by CLSI M27-A test; method in brief: as §1
[22] = tested on: Candida dubliniensis; test: Antifungal activity against Candida dubliniensis 910Aa after 24 hrs by CLSI M27-A test; method in brief: as §1
[23] = tested on: Candida albicans; test: Antifungal activity against Candida albicans T28 after 24 hrs by CLSI M27-A test; method in brief: as §1
[24] = tested on: Candida dubliniensis; test: Antifungal activity against Candida dubliniensis IK after 24 hrs by EUCAST test; method in brief: as §2
[25] = tested on: Candida albicans; test: Antifungal activity against Candida albicans CAI4RI after 24 hrs by EUCAST test; method in brief: as §4
[26] = tested on: Candida albicans; test: Antifungal activity against Candida albicans SCS67023C after 24 hrs by EUCAST test; method in brief: as §4
[27] = tested on: Candida albicans; test: Antifungal activity against Candida albicans SC5314 after 24 hrs by EUCAST test; conditions: SC5314, 24 h; method in brief: as §4
[28] = tested on: Candida dubliniensis; test: Antifungal activity against Candida dubliniensis J931021 after 24 hrs by EUCAST test; method in brief: as §2
[29] = tested on: Candida dubliniensis; test: Antifungal activity against Candida dubliniensis J930936 after 24 hrs by CLSI M27-A test; method in brief: as §3
[30] = tested on: Candida albicans; test: Antifungal activity against Candida albicans NR2 after 24 hrs by CLSI M27-A test; method in brief: as §1
[31] = tested on: Candida albicans; test: Antifungal activity against Candida albicans AM2003/0083 after 24 hrs by EUCAST test; method in brief: as §4
[32] = tested on: Candida albicans; test: Antifungal activity against Candida albicans T32 after 24 hrs by EUCAST test; method in brief: as §4
[33] = tested on: Candida dubliniensis; test: Antifungal activity against Candida dubliniensis J930936 after 24 hrs by EUCAST test; method in brief: as §2
[34] = tested on: Candida dubliniensis; test: Antifungal activity against Candida dubliniensis SCS17154969-2 after 24 hrs by CLSI M27-A test; method in brief: as §3
[35] = tested on: Candida dubliniensis; test: Antifungal activity against Candida dubliniensis SCSBB417709 after 24 hrs by EUCAST test; method in brief: as §2
[36] = tested on: Candida dubliniensis; test: Antifungal activity against Candida dubliniensis Leic875 after 24 hrs by CLSI M27-A test; method in brief: as §3
[37] = tested on: Candida dubliniensis; test: Antifungal activity against Candida dubliniensis AMCC after 24 hrs by CLSI M27-A test; method in brief: as §1
[38] = tested on: Pichia kudriavzevii; test: Antifungal activity against Candida krusei ATCC 6258 after 24 hrs by CLSI M27-A test; conditions: ATCC 6258, 24 h
Method in brief: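 Broth microdilution per CLSI M27-A. Drugs were prepared as aqueous doubling dilutions. Inoculum was grown overnight at 30°C in neopeptone-yeast extract-glucose medium, then added to MOPS-buffered RPMI 1640 at an initial 10^3 yeasts/ml. Plates were incubated at 35°C for 24 h. MIC was read visually as the lowest concentration giving a marked decrease in visible growth.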

[39] = tested on: Candida albicans; test: Antifungal activity against Candida albicans Y109 after 24 hrs by EUCAST test; method in brief: as §4
[40] = tested on: Candida albicans; test: Antifungal activity against Candida albicans JIMS146204 after 24 hrs by EUCAST test; method in brief: as §4
[41] = tested on: Candida dubliniensis; test: Antifungal activity against Candida dubliniensis SCS17154969-1 after 24 hrs by EUCAST test; method in brief: as §2
[42] = tested on: Candida albicans; test: Antifungal activity against Candida albicans NCPF6525 after 24 hrs by EUCAST test; method in brief: as §4
[43] = tested on: Candida albicans; test: Antifungal activity against Candida albicans JIMS132203 after 24 hrs by CLSI M27-A test; method in brief: as §1
[44] = tested on: Candida albicans; test: Antifungal activity against Candida albicans SC5314 after 24 hrs by CLSI M27-A test; conditions: SC5314, 24 h; method in brief: as §1
[45] = tested on: Candida albicans; test: Antifungal activity against Candida albicans B06-341 after 24 hrs by CLSI M27-A test; method in brief: as §1

## CC[C@H](C)C[C@H](C)CCCCCCCCC(=O)N[C@H]1C[C@@H](O)[C@@H](NCCN)NC(=O)[C@@H]2[C@@H](O)CCN2C(=O)[C@H]([C@H](O)CCN)NC(=O)[C@H]([C@H](O)[C@@H](O)c2ccc(O)cc2)NC(=O)[C@@H]2C[C@@H](O)CN2C(=O)[C@H]([C@@H](C)O)NC1=O [CASPOFUNGIN]
[1]
  MIC50: 8 µg/mL (≈ 7.32 µM)
[2]
  MIC50: 8 µg/mL (≈ 7.32 µM)
[3]
  MIC50: 0.5 µg/mL (≈ 0.457 µM)
[4]
  MIC50: 0.25 µg/mL (≈ 0.229 µM)
[5]
  MIC50: 0.25 µg/mL (≈ 0.229 µM)
[6]
  MIC50: 0.5 µg/mL (≈ 0.457 µM)
[7]
  MIC50: 0.5 µg/mL (≈ 0.457 µM)
[8]
  MIC50: 0.25 µg/mL (≈ 0.229 µM)
[9]
  MIC50: 0.25 µg/mL (≈ 0.229 µM)
[10]
  MIC50: 16 µg/mL (≈ 14.6 µM)
[11]
  MIC50: 4 µg/mL (≈ 3.66 µM)
[12]
  MIC50: 0.25 µg/mL (≈ 0.229 µM)
[13]
  MIC50: 0.25 µg/mL (≈ 0.229 µM)
[14]
  MIC50: 0.5 µg/mL (≈ 0.457 µM)
[15]
  MIC50: 0.25 µg/mL (≈ 0.229 µM)
[16]
  MIC50: 2 µg/mL (≈ 1.83 µM)
[17]
  MIC50: 0.13 µg/mL (≈ 0.119 µM)
[18]
  MIC50: 0.5 µg/mL (≈ 0.457 µM)
[19]
  MIC50: 0.5 µg/mL (≈ 0.457 µM)
[20]
  MIC50: 0.5 µg/mL (≈ 0.457 µM)
[21]
  MIC50: 0.13 µg/mL (≈ 0.119 µM)
[22]
  MIC50: 0.5 µg/mL (≈ 0.457 µM)
[23]
  MIC50: 0.25 µg/mL (≈ 0.229 µM)
[24]
  MIC50: 0.25 µg/mL (≈ 0.229 µM)
[25]
  MIC50: 4 µg/mL (≈ 3.66 µM)
[26]
  MIC50: 0.25 µg/mL (≈ 0.229 µM)
[27]
  MIC50: 0.25 µg/mL (≈ 0.229 µM)
[28]
  MIC50: 16 µg/mL (≈ 14.6 µM)
[29]
  MIC50: 0.5 µg/mL (≈ 0.457 µM)
[30]
  MIC50: 4 µg/mL (≈ 3.66 µM)
[31]
  MIC50: 0.25 µg/mL (≈ 0.229 µM)
[32]
  MIC50: 0.13 µg/mL (≈ 0.119 µM)
[33]
  MIC50: 0.25 µg/mL (≈ 0.229 µM)
[34]
  MIC50: 0.5 µg/mL (≈ 0.457 µM)
[35]
  MIC50: 0.25 µg/mL (≈ 0.229 µM)
[36]
  MIC50: 0.5 µg/mL (≈ 0.457 µM)
[37]
  MIC50: 0.5 µg/mL (≈ 0.457 µM)
[38]
  MIC50: 1 µg/mL (≈ 0.915 µM)
[39]
  MIC50: 2 µg/mL (≈ 1.83 µM)
[40]
  MIC50: 0.25 µg/mL (≈ 0.229 µM)
[41]
  MIC50: 0.5 µg/mL (≈ 0.457 µM)
[42]
  MIC50: 1 µg/mL (≈ 0.915 µM)
[43]
  MIC50: 0.5 µg/mL (≈ 0.457 µM)
[44]
  MIC50: 0.5 µg/mL (≈ 0.457 µM)
[45]
  MIC50: 0.13 µg/mL (≈ 0.119 µM)

Reference: ChEMBL document CHEMBL1143838, “Candida albicans and Candida dubliniensis respond differently to echinocandin antifungal agents in vitro” (2007)
